Results as given in ChEMBL document CHEMBL3352181, “Novel phenyl and pyridyl substituted derivatives of isoindolines: Synthesis, antitumor activity and DNA binding features” (Eur J Med Chem, 2014).
Active and inactive are the calls of the source. The rule behind the calls is not given here.

Tests used:
HepG2 [1] = assay: Induction of cell cycle arrest on human HepG2 cells assessed as accumulation at subG1 phase at 20 uM after 24 hrs by propidium iodide staining based flow cytometry (reference value: 3.1 +/- 0.9%); assay type: functional
Method in brief: (§1)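 HepG2 or SW620 cells were seeded at 25000 per well. After 24 h they were treated, then harvested 24 or 48 h later. Attached cells were trypsinized, pooled with floating cells, PBS-washed and fixed in 70% ethanol. Cells were stained with PI 1 µg/mL plus RNase A 0.2 µg/mL, and 10 000 events were acquired by flow cytometry. Phase percentages come from DNA histograms, in duplicate, with ANOVA at p < 0.05.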

HepG2 [2] = assay: Induction of cell cycle arrest on human HepG2 cells assessed as accumulation at subG1 phase at 50 uM after 24 hrs by propidium iodide staining based flow cytometry (reference value: 3.1 +/- 0.9%); assay type: functional; method in brief: as §1
HepG2 [3] = assay: Induction of cell cycle arrest on human HepG2 cells assessed as accumulation at G1 phase at 20 uM after 24 hrs by propidium iodide staining based flow cytometry (reference value: 59.7 +/- 0.9%); assay type: functional
HepG2 [4] = assay: Induction of cell cycle arrest on human HepG2 cells assessed as accumulation at G1 phase at 50 uM after 24 hrs by propidium iodide staining based flow cytometry (reference value: 59.7 +/- 0.9%); assay type: functional
HepG2 [5] = assay: Induction of cell cycle arrest on human HepG2 cells assessed as accumulation at S phase at 20 uM after 24 hrs by propidium iodide staining based flow cytometry (reference value: 8.6 +/- 2.8%); assay type: functional
HepG2 [6] = assay: Induction of cell cycle arrest on human HepG2 cells assessed as accumulation at S phase at 50 uM after 24 hrs by propidium iodide staining based flow cytometry (reference value: 8.6 +/- 2.8%); assay type: functional; method in brief: as §1
HepG2 [7] = assay: Induction of cell cycle arrest on human HepG2 cells assessed as accumulation at G2/M phase at 20 uM after 24 hrs by propidium iodide staining based flow cytometry (reference value: 31.7 +/- 1.9%); assay type: functional
HepG2 [8] = assay: Induction of cell cycle arrest on human HepG2 cells assessed as accumulation at G2/M phase at 50 uM after 24 hrs by propidium iodide staining based flow cytometry (reference value: 31.7 +/- 1.9%); assay type: functional
HepG2 [9] = assay: Induction of cell cycle arrest on human HepG2 cells assessed as accumulation at subG1 phase at 20 uM after 48 hrs by propidium iodide staining based flow cytometry (reference value: 2.8 +/- 0.3%); assay type: functional; method in brief: as §1
HepG2 [10] = assay: Induction of cell cycle arrest on human HepG2 cells assessed as accumulation at subG1 phase at 50 uM after 48 hrs by propidium iodide staining based flow cytometry (reference value: 2.8 +/- 0.3%); assay type: functional; method in brief: as §1
HepG2 [11] = assay: Induction of cell cycle arrest on human HepG2 cells assessed as accumulation at G1 phase at 20 uM after 48 hrs by propidium iodide staining based flow cytometry (reference value: 55.0 +/- 4.8%); assay type: functional
HepG2 [12] = assay: Induction of cell cycle arrest on human HepG2 cells assessed as accumulation at G1 phase at 50 uM after 48 hrs by propidium iodide staining based flow cytometry (reference value: 55.0 +/- 4.8%); assay type: functional
HepG2 [13] = assay: Induction of cell cycle arrest on human HepG2 cells assessed as accumulation at S phase at 20 uM after 48 hrs by propidium iodide staining based flow cytometry (reference value: 0 +/- 0%); assay type: functional; method in brief: as §1
HepG2 [14] = assay: Induction of cell cycle arrest on human HepG2 cells assessed as accumulation at S phase at 50 uM after 48 hrs by propidium iodide staining based flow cytometry (reference value: 0 +/- 0%); assay type: functional; method in brief: as §1
HepG2 [15] = assay: Induction of cell cycle arrest on human HepG2 cells assessed as accumulation at G2/M phase at 20 uM after 48 hrs by propidium iodide staining based flow cytometry (reference value: 45.0 +/- 4.8%); assay type: functional
HepG2 [16] = assay: Induction of cell cycle arrest on human HepG2 cells assessed as accumulation at G2/M phase at 50 uM after 48 hrs by propidium iodide staining based flow cytometry (reference value: 45.0 +/- 4.8%); assay type: functional
HepG2 [17] = assay: Induction of apoptosis in human HepG2 cells assessed as induction of cytoplasmic shrinkage at 25 uM after 24 hrs by Annexin V-Fluos staining based fluorescent microscopy; assay type: functional, cell-based
Method in brief: (§2)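 Cells seeded on chamber slides at 4000 per well and treated 24 h (HepG2 at 25 or 50 µM; SW620 at 50 µM). Incubated 15 min with Annexin V-Fluos reagent plus propidium iodide, washed in PBS, and examined by fluorescence microscopy for morphology and labelling.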

HepG2 [18] = assay: Induction of apoptosis in human HepG2 cells assessed as apoptotic bodies at 25 uM after 24 hrs by Annexin V-Fluos staining based fluorescent microscopy; assay type: functional, cell-based; method in brief: as §2
[19] = molecular target: T1, DNA topoisomerase 1 (Homo sapiens) (UniProt P11387); assay: Inhibition of human topoisomerase 1 assessed as topoisomerase poison activity by measuring generation of open circular DNA using supercoiled pUC19 DNA at 5 to 50 uM by agarose gel electrophoresis
T1 sequence (whole entry): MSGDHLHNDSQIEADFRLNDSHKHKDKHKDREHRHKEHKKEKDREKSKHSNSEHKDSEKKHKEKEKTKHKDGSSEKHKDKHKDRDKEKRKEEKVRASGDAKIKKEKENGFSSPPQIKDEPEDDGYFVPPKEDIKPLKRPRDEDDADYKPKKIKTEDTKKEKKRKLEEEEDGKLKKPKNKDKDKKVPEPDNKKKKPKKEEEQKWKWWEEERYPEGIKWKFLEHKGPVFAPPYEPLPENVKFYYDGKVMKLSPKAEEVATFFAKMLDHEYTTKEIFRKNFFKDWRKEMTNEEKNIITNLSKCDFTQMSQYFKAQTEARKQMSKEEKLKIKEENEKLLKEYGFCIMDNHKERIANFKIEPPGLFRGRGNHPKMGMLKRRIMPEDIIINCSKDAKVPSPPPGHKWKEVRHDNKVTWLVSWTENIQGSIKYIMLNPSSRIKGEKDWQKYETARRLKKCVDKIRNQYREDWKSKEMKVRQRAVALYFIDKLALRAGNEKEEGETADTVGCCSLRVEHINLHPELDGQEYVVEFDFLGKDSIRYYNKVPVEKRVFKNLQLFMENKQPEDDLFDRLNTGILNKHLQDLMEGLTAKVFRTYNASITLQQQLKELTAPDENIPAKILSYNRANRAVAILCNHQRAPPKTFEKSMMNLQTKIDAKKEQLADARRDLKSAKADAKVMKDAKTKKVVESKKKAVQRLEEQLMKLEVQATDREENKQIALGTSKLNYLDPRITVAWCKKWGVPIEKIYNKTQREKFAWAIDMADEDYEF
Method in brief: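 Supercoiled pUC19 plasmid was incubated with human topoisomerase I and graded compound concentrations. Reactions were stopped with SDS and proteinase K. DNA forms were resolved on 1% agarose in TBE (2 h, 120 V), post-stained with ethidium bromide and photographed under UV. Poisoning was read as appearance of nicked DNA, with camptothecin as the positive control.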

Nucleic Acid = assay: Induction of DNA intercalation in supercoiled pUC19 DNA in presence of human topoisomerase 1 assessed as effect on topoisomerase 1-mediated DNA relaxation at 5 to 50 uM by agarose gel electrophoresis; assay type: nucleic-acid assay; conditions: Escherichia coli
Method in brief: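 Supercoiled pUC19 incubated with human topoisomerase I and graded compound concentrations. Stopped with SDS/proteinase K. DNA forms resolved on 1% agarose in TBE, 2 h at 120 V, stained post-run with ethidium bromide and viewed under UV. Camptothecin was the topo I poison control.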

MCF7 = assay: Antiproliferative activity against human MCF7 cells assessed as inhibition of cell proliferation after 72 hrs by MTT assay; assay type: functional, cell-based
Method in brief: (§3)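 Cells grown as monolayers in DMEM with 10% FBS, 2 mM L-glutamine, penicillin/streptomycin, 37 °C, 5% CO2. Seeded at 5000/well on day 0. Compounds added after 24 h as five serial dilutions (0,01 to 100 µM), DMSO ≤0.1%, then 72 h. MTT read-out converted to percentage growth. IC50 by linear regression; quadruplicates in three experiments.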

[20] = (§4) Antiproliferative activity against human SW620 cells assessed as inhibition of cell proliferation after 72 hrs by MTT assay; assay type: functional, cell-based, SW-620; conditions: Homo sapiens, SW-620, 72 h; method in brief: as §3
SW-620 = assay: as §4; assay type: functional, cell-based; method in brief: as §3
HepG2 [21] = assay: Antiproliferative activity against human HepG2 cells assessed as inhibition of cell proliferation after 72 hrs by MTT assay; assay type: functional, cell-based; method in brief: as §3
BJ = assay: Antiproliferative activity against human BJ cells assessed as inhibition of cell proliferation after 72 hrs by MTT assay; assay type: cell-based; conditions: 72 h; method in brief: as §3
HeLa = assay: Antiproliferative activity against human HeLa cells assessed as inhibition of cell proliferation after 72 hrs by MTT assay; assay type: functional, cell-based; method in brief: as §3

Which results are given for `O=[N+]([O-])c1ccc(/N=C2\c3ccccc3CN2c2ccc([N+](=O)[O-])cc2)cc1`?
Activity (HepG2 [1]): 6.6%; Activity (HepG2 [2]): 8.3%; Activity (HepG2 [3]): 58.8%; Activity (HepG2 [4]): 55%; Activity (HepG2 [5]): 25.6%; Activity (HepG2 [6]): 27.6%; Activity (HepG2 [7]): 15.6%; Activity (HepG2 [8]): 17.4%; Activity (HepG2 [9]): 4.4%; Activity (HepG2 [10]): 4.3%; Activity (HepG2 [11]): 53.7%; Activity (HepG2 [12]): 59.7%; Activity (HepG2 [13]): 1.3%; Activity (HepG2 [14]): 0.8%; Activity (HepG2 [15]): 44.9%; Activity (HepG2 [16]): 39.4%; Activity (HepG2 [17]): Active; Activity (HepG2 [18]): Active; inhibition [19]: inactive; Activity (Nucleic Acid): inactive; inhibition (MCF7): Dose-dependent effect; IC50 (MCF7; Homo sapiens, MCF7, 72 h): 8.14 µM; IC50 [20]: 33.4 µM; inhibition (SW-620): Dose-dependent effect; inhibition (HepG2 [21]): Dose-dependent effect; IC50 (HepG2 [21]; HepG2, 72 h): 9.65 µM; IC50 (BJ; Homo sapiens, BJ): 75.3 µM; inhibition (INH) (BJ; human, bj): Dose-dependent effect; inhibition (HeLa): Dose-dependent effect; IC50 (HeLa; Homo sapiens, HeLa, 72 h): 7.69 µM
